# In the library only some 2.5% were active in any assay of this set; here they are far more common.
# Vif inh – inhibitors of HIV Vif; inhibition, % at 7.49 µM; AID 602346; HEK293T cells, Vif self-association by quenched fluorescence, imaging, 24 h; 340,000 tested, 0.35% active; in the data active = inhibition above about 50%, passing the limit was not always enough
# SR-BI uptake up – enhances SR-BI lipid uptake from DiI-HDL | CHO ldlA[mSR-BI] cells, DiI-HDL uptake fluorescence, 3 h; 100 = double the neutral-control signal | AID 504775 | activation, % at 12.5 µM | 320,000 tested, 0.096% active;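 active = mean replicate activation of at least 60% and every replicate at or above 60%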;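 also: 0% = median plate neutral-control signal and 100% = twice that signal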
#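 Material: SR-BI-overexpressing, LDLR-lacking CHO cells; schedule: compound exposure 3 h, 37 °C; reagent: DiI-labelled HDL at 10 µg/mL final; technique: bottom-read fluorescence, 550/595 nm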
# SMARCA2 act – activators of SMARCA2 function; activation, % at 9.1 µM; MG213 cells, MMTV-luciferase reporter, dexamethasone, overnight; 370,000 tested, 1% active; AID 652017; in the data active = activation above about 7.8%;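 also: 0% = vehicle wells and 100% = reference activator wells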
# TAG inh – triacylglycerol accumulation inhibition; H9c2 cells, Nile Red lipid (TAG) fluorescence; cells loaded with 200 µM oleic acid; inhibition, % at 12.5 µM; 230,000 tested, 0.66% active;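 active = pattern-corrected inhibition of lipid staining of at least 50% with the nuclear-stain viability signal not falling by more than 50%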;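 also: 0% = DMSO wells and 100% = triacsin C control wells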
# SR-BI HDL uptake – blocks mouse SR-BI lipid uptake from DiI-HDL; ldlA[mSR-BI] CHO cells, DiI-HDL uptake fluorescence, 3 h; Q61009; 320,000 tested, 0.96% active; inhibition, % at 12.5 µM; AID 488896;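 active = mean replicate inhibition of at least 70% and a set share of replicates each scoring 70 or more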;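 also: 0% = median of neutral control wells and 100% = median of positive control wells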
# Target sequence (Q61009 whole entry, looked up): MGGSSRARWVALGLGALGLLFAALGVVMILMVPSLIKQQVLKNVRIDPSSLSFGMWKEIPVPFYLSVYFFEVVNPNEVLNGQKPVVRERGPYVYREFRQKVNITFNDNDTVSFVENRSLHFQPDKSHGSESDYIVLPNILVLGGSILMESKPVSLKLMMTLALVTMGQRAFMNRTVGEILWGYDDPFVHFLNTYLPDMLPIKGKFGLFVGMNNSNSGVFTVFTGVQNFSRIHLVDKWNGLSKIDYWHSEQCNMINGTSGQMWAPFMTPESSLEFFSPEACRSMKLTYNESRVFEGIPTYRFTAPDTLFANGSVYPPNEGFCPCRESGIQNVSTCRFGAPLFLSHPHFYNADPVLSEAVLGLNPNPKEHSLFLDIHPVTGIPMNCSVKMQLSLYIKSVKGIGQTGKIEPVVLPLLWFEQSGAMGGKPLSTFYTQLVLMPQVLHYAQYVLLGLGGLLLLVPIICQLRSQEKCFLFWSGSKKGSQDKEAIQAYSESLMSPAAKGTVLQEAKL
# SMARCA2 conf – confirmation of SMARCA2 (BRM) function activators; shares compounds with SMARCA2 act; MG213 cells, MMTV-luciferase with dexamethasone, luminescence, overnight; MG213 cells expressing E1A, Rb sequestered; DMSO wells 0%, reference activator 100%; activation, % at 9.1 µM; 3,500 tested, 30% active; AID 652260;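 active = activation above its plate's cutoff, the mean activation of tested wells plus 3 SD, cut at about 7.9% in these data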
# GAL4-VP16 Luc – activates GAL4-VP16 luciferase, flagging SMARCA2 activator hits; shares compounds with SMARCA2 act; HEK293 GAL4-VP16 pG5luc reporter, luciferase luminescence; scaled: DMSO wells 0%, SAHA wells 100%; activation, % at 9.1 µM; 3,500 tested, 41% active; AID 686939;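 active = activation above the solvent-only control well mean plus 3 SD, averaged across control plates, cut at about 5.2% in these data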
# Starred values were filed as active, the others as inactive; nt = no result shown.
SMILES,Vif inh,SR-BI uptake up,SMARCA2 act,TAG inh,SR-BI HDL uptake,SMARCA2 conf,GAL4-VP16 Luc
C/C(=N/NC(=O)c1ccoc1C)c1cccs1,nt,nt,13*,nt,nt,9.2*,5.2*
COC(=O)[C@]12C[C@H](CC(=O)N3CCOCC3)C(=O)N(Cc3ccc4c(c3)OCO4)C1=C[C@H](COCc1ccccc1)O[C@@H]2C,nt,nt,-5,nt,nt,nt,nt
Cc1ccsc1C(=O)N/N=C/c1ccc2c(c1)OCO2,2,14,3,nt,-14,nt,nt
Cc1ccc(C=Cc2ccccn2)cc1,-20,nt,1,-4,nt,nt,nt
O=C(C(=O)N1CCC(CNS(=O)(=O)c2ccc(F)cc2)CC1)c1cccs1,nt,nt,-3,nt,nt,nt,nt
NC(=S)c1ncc(C(F)(F)F)cc1Cl,4,-1,8.6*,1,1,-3,1
O=C(Nc1ccc(-c2nc3cccnc3s2)cc1)c1ccco1,2,-54,8.2*,11,54,4,10*
CCOc1ccccc1-c1cncc(NC)n1,-11,nt,-2,-11,nt,nt,nt
O=C(CN1CCN(c2ccccn2)CC1)Nc1ccccc1C(=O)Nc1ccccc1,nt,3,-1,-6,-3,nt,nt
CCc1ccc(-c2csc(NC(=O)Oc3ccccc3)n2)cc1,7,-15,6,nt,15,nt,nt
CCCCCn1nnnc1C1c2ccccc2OCC(=O)N1Cc1ccco1 (stereo not given),nt,nt,10*,nt,nt,0,0
Cc1ccc(Nc2nc(-c3ccc(S(=O)(=O)N4CCOCC4)cc3)cs2)cc1Cl,-10,-67,-1,nt,67,nt,nt
O=C(NCc1ccco1)c1cc(-c2ccccn2)nc2ccccc12,1,-7,-2,nt,7,nt,nt
COC(=O)C[C@@H]1CC[C@H]2[C@@H](COc3ccc(NC(=O)Nc4ccc(C)cc4)cc3C(=O)N2C)O1,nt,nt,0,nt,nt,nt,nt
COc1cccc(C(=O)N/N=C/C(Br)=C/c2ccccc2)c1,-7,11,12*,nt,-11,5,3
Cc1ccc([N+](=O)[O-])cc1-c1ccc(/C=C(\C#N)c2[nH]nc(N)c2C#N)o1,2,13,9.5*,8,-13,1,12*
CCOc1ccc(/C(O)=C2/C(=O)C(=O)N(CCOCCO)C2c2ccccn2)cc1 (stereo not given),-1,6,8.6*,nt,-6,-1,1
O=C(Nc1nc2c(Cl)cccc2s1)C1CC1,-2,28,-1,nt,-28,nt,nt
COC(=O)N/N=C(\C)c1ccccc1Br,15,12,8.0*,5,-12,9.1*,0
COc1cc(OC)c2c(c1)O/C(=C\c1ccccc1)C2=O,33,nt,11*,-10,nt,7,9.4*
CCCCCCCCN1C(=O)[C@@H](CC(=O)NCCC(C)C)C[C@@]2(C(=O)OC)C1=C[C@H](C(C)C)O[C@@H]2C1CC1,nt,nt,0,nt,nt,nt,nt
C/C(=N\NC(=O)c1ccoc1C)c1ccc(Cl)s1,9,8,5,0,-8,nt,nt
COc1cccc(NC(=O)CN2C(=O)NC3(CCc4ccccc43)C2=O)c1 (stereo not given),18,nt,9.0*,-18,-4,0,0
Cc1nnc(N/N=C/c2ccc(-c3ccccc3F)o2)n1N,nt,19,12*,5,-19,7,9.2*
O=C(COC(=O)c1ccc(Cl)nc1)Nc1ccc2c(c1)CCC2,-1,4,9.1*,0,-4,-1,0
SMILES,Vif inh,SR-BI uptake up,SMARCA2 act,TAG inh,SR-BI HDL uptake,SMARCA2 conf,GAL4-VP16 Luc
COc1ccccc1N1CCN(C(=O)Nc2cccc(Cl)c2)CC1,-2,-32,1,nt,32,nt,nt
C/C(=N/NC(=O)Nc1ccccc1)c1ccc(C)cc1,6,-4,8.7*,nt,4,3,0
CC1CCC(NC(=O)C(C)N2C(=O)C3CCCCC3C2=O)CC1 (stereo not given),nt,-16,9.3*,18,16,2,2
Cc1nc2c(ccc3nc(NC(=O)Cc4ccccc4)sc32)s1,-6,-7,10*,48,7,7,4
CCOC(=O)C1=CCN(S(=O)(=O)c2ccccc2F)C1c1ccc(Br)cc1 (stereo not given),nt,nt,-3,nt,nt,nt,nt
CCCCCC(=O)Nc1nc(C)c(-c2csc(Nc3ccccc3OC)n2)s1,-10,-33,1,14,33,nt,nt
Cc1ccn2c(=O)c(NC(=O)c3ccc4c(c3)OCO4)c(C)nc2c1,10,nt,-7,-3,nt,nt,nt
O=C1c2cccc3c2C2(O)c4c1cccc4C(=O)c1cccc(c12)C3=O,-3,nt,8.1*,9,nt,-1,2
Cc1cccc(-c2oc3ccccc3c2C#CCCO)c1,-2,-9,0,-27,9,nt,nt
Cc1nc(-c2ccccc2)cc(N2CCCC2)n1,1,-17,1,nt,17,nt,nt
O=C(Nc1cccc2ncccc12)c1ccc([N+](=O)[O-])o1,-1,23,15*,nt,-23,8.4*,1
c1ccc(OCc2nc(-c3cccs3)no2)cc1,11,-25,11*,nt,25,9.2*,6.6*
CCOc1ccc(NC(=O)CN2CCN(CC(=O)Nc3ccc(F)cc3)CC2)cc1,8,-53,0,-8,53,nt,nt
CCCOc1ccc(-c2cc(C(C)=O)c3n(c2=O)CCC3)cc1,nt,nt,-2,nt,nt,nt,nt
CC(C(=O)Nc1ccc(Cl)cc1Cl)N1C(=O)NC2(CCCC2)C1=O (stereo not given),-3,nt,-1,nt,nt,nt,nt
Cc1occc1C(=O)N/N=C/c1ccc[nH]1,-4,4,8.2*,10,-4,3,2
Cc1sc2ncn(-c3ccccc3)c(=O)c2c1C,0,-17,-2,-2,17,nt,nt
CCOC(=O)C1=CCN(S(=O)(=O)c2ccc(Cl)cc2)C1c1ccc(Br)cc1 (stereo not given),nt,nt,-6,nt,nt,nt,nt
O=C(/C=C/c1ccccc1)c1ccc2c(c1)OCCCCO2,2,0,0,-4,0,nt,nt
COc1cc(C)ccc1OCCCOc1ccccc1Cl,30,-28,9.5*,nt,28,13*,8.9*
COc1cccc(C(=O)NNC(=O)Cc2ccc(Cl)cc2)c1,-2,-3,1,nt,3,nt,nt
COC(=O)C1=C(C)N(Cc2ccc(C(F)(F)F)cc2)C(=NCc2cc(OC)c(OC)c(OC)c2)NC1c1cccc(Cl)c1 (stereo not given),nt,nt,-8,nt,nt,nt,nt
O=C(Nc1ccc(Br)cc1Cl)c1cnccn1,nt,21,9.4*,nt,-21,12*,4
